Assay results published in ChEMBL document CHEMBL1926513, “Synthesis of novel cinnamanilides as potential immunosuppressive agents” (Eur J Med Chem, 2012).
The source made the active and inactive calls. The calls are words filed in the database; no cut-off is given here.

Columns and labels:
[1] = Immunosuppressive activity in BALB/c mouse splenocytes assessed as inhibition of CD3/CD28-induced cell proliferation at 5 ug/mL after 48 hrs by MTT assay; type: functional; details: Splenocyte
Outline: (§1)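 Splenocytes from 6 to 8 week-old BALB/c mice (erythrocytes lysed with ammonium chloride, washed in PBS/2% FBS) plated at 5 × 10⁵ cells/well in RPMI 1640 with 10% FBS and antibiotics; CD3/CD28 co-stimulation with compound ([…] as printed for single-concentration screen, or a concentration series for IC50) for 48 h; survival by MTT.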

[2] = Immunosuppressive activity in BALB/c mouse splenocytes assessed as inhibition of CD3/CD28-induced cell proliferation after 48 hrs by MTT assay; type: functional, cell-based; details: Splenocyte; outline: as §1
[3] = Cytotoxicity against BALB/c mouse splenocytes at 1 to 10 ug/mL after 48 hrs by MTT assay; type: cell-based; details: splenocyte
Outline: (§2)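 Spleen cells from 6 to 8 week-old BALB/c mice, single-cell suspension, erythrocytes depleted with ammonium chloride, washed in PBS/2% FBS; 5 × 10⁵ cells/well in RPMI 1640 with 10% FBS, penicillin, streptomycin; unstimulated or CD3/CD28-co-stimulated cells exposed to varied compound concentrations for 48 h; viability by MTT. Compounds from DMSO stocks diluted in RPMI-1640/10% FBS.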

[4] = system: Splenocyte; assay: Cytotoxicity against CD3/CD28-induced BALB/c mouse splenocytes at 1 to 10 ug/mL after 48 hrs by MTT assay; type: functional, cell-based; outline: as §2

Question: Which inhibition at 5 µg/mL [1] does the source give for CO/C(=C\c1ccc(OC)cc1)C(=O)Nc1ccc(F)cc1 here?
Answer: Its inhibition at 5 µg/mL is < 50%.

Question: Which inhibition at 5 µg/mL [1] does the source give for CO/C(=C\c1ccc(Cl)cc1)C(=O)Nc1ccc(C)cc1 here?
Answer: The inhibition at 5 µg/mL was > 50%.

Question: What about the IC50 [2] of the same compound?
Answer: Its IC50 is 12.7 µM.

Question: For CO/C(=C\c1ccc(Cl)cc1)C(=O)Nc1ccccc1, which inhibition at 5 µg/mL [1] is on record?
Answer: The inhibition at 5 µg/mL was < 50%.

Question: Which inhibition at 5 µg/mL [1] does the source give for CO/C(=C\c1ccc(OC)cc1)C(=O)Nc1ccc(Br)cc1 here?
Answer: The inhibition at 5 µg/mL was > 50%.

Question: And the Activity [3]?
Answer: The Activity was “Non-toxic”.

Question: And the IC50 [2]?
Answer: The IC50 was 1.77 µM.

Question: What about the Activity [4] of the same compound?
Answer: The Activity was “Active”.

Question: With CO/C(=C\c1ccccc1)C(=O)Nc1ccc(Cl)cc1 as the compound, how does the inhibition at 5 µg/mL [1] read?
Answer: Its inhibition at 5 µg/mL is > 50%.

Question: And the IC50 [2]?
Answer: The IC50 was 17 µM.

Question: Which results are given for CO/C(=C\c1ccccc1)C(=O)Nc1ccc(C(C)C)cc1?
Answer: inhibition at 5 µg/mL [1]: > 50%; Activity [3]: Non-toxic; IC50 [2]: 3.46 µM; Activity [4]: Active

Question: Which inhibition at 5 µg/mL [1] does the source give for CO/C(=C\c1ccccc1)C(=O)Nc1ccc(OC)cc1 here?
Answer: The inhibition at 5 µg/mL was < 50%.

Question: With CO/C(=C\c1ccc(F)cc1)C(=O)Nc1ccc(C(C)C)cc1 as the compound, how does the inhibition at 5 µg/mL [1] read?
Answer: The inhibition at 5 µg/mL was > 50%.

Question: What about the Activity [3] of the same compound?
Answer: Its Activity is “Non-toxic”.

Question: And the IC50 [2]?
Answer: The IC50 was 4.66 µM.

Question: And the Activity [4]?
Answer: The Activity was “Active”.

Question: Which inhibition at 5 µg/mL [1] does the source give for CO/C(=C\c1ccc(OC)cc1)C(=O)Nc1ccccc1 here?
Answer: The inhibition at 5 µg/mL was < 50%.

Question: For CO/C(=C\c1ccc(Cl)cc1)C(=O)Nc1ccc(Br)cc1, which inhibition at 5 µg/mL [1] is on record?
Answer: The inhibition at 5 µg/mL was > 50%.

Question: And the IC50 [2]?
Answer: The IC50 was 11 µM.

Question: For CO/C(=C\c1ccc(F)cc1)C(=O)Nc1ccccc1, which inhibition at 5 µg/mL [1] is on record?
Answer: The inhibition at 5 µg/mL was < 50%.

Question: With CO/C(=C\c1ccccc1)C(=O)Nc1ccc(Br)cc1 as the compound, how does the inhibition at 5 µg/mL [1] read?
Answer: Its inhibition at 5 µg/mL is < 50%.

Question: With CO/C(=C\c1ccc(F)cc1)C(=O)Nc1ccc(F)cc1 as the compound, how does the inhibition at 5 µg/mL [1] read?
Answer: Its inhibition at 5 µg/mL is < 50%.

Question: For CO/C(=C\c1ccc(Br)cc1)C(=O)Nc1ccc(C(C)C)cc1, which inhibition at 5 µg/mL [1] is on record?
Answer: Its inhibition at 5 µg/mL is < 50%.

Question: With CO/C(=C\c1ccc(F)cc1)C(=O)Nc1ccc(C)cc1 as the compound, how does the inhibition at 5 µg/mL [1] read?
Answer: Its inhibition at 5 µg/mL is < 50%.

Question: For CO/C(=C\c1ccccc1)C(=O)Nc1ccc(C)cc1, which inhibition at 5 µg/mL [1] is on record?
Answer: Its inhibition at 5 µg/mL is > 50%.

Question: And the IC50 [2]?
Answer: Its IC50 is 16.6 µM.

Question: Which inhibition at 5 µg/mL [1] does the source give for CO/C(=C\c1ccc(F)cc1)C(=O)Nc1ccc(OC)cc1 here?
Answer: Its inhibition at 5 µg/mL is > 50%.

Question: And the IC50 [2]?
Answer: The IC50 was 13.5 µM.

Question: Which inhibition at 5 µg/mL [1] does the source give for CO/C(=C\c1ccc(Br)cc1)C(=O)Nc1ccc(C)cc1 here?
Answer: The inhibition at 5 µg/mL was > 50%.

Question: What about the IC50 [2] of the same compound?
Answer: The IC50 was 12.9 µM.

Question: Which inhibition at 5 µg/mL [1] does the source give for CO/C(=C\c1ccc(F)cc1)C(=O)Nc1ccc(Br)cc1 here?
Answer: The inhibition at 5 µg/mL was < 50%.

Question: For CO/C(=C\c1ccc(Br)cc1)C(=O)Nc1ccc(F)cc1, which inhibition at 5 µg/mL [1] is on record?
Answer: The inhibition at 5 µg/mL was < 50%.

Question: For CO/C(=C\c1ccc(OC)cc1)C(=O)Nc1ccc(Cl)cc1, which inhibition at 5 µg/mL [1] is on record?
Answer: Its inhibition at 5 µg/mL is > 50%.

Question: What about the IC50 [2] of the same compound?
Answer: The IC50 was 14.7 µM.

Question: For CO/C(=C\c1ccc(OC)cc1)C(=O)Nc1ccc(C(C)C)cc1, which inhibition at 5 µg/mL [1] is on record?
Answer: Its inhibition at 5 µg/mL is < 50%.

Question: For CO/C(=C\c1ccc(Br)cc1)C(=O)Nc1ccc(OC)cc1, which inhibition at 5 µg/mL [1] is on record?
Answer: Its inhibition at 5 µg/mL is < 50%.

Question: What does the source list for CO/C(=C\c1ccc(OC)cc1)C(=O)Nc1ccc(C)cc1?
Answer: inhibition at 5 µg/mL [1]: > 50%; Activity [3]: Non-toxic; IC50 [2]: 0.94 µM; Activity [4]: Active

Question: With CO/C(=C\c1ccccc1)C(=O)Nc1ccc(F)cc1 as the compound, how does the inhibition at 5 µg/mL [1] read?
Answer: The inhibition at 5 µg/mL was > 50%.

Question: And the IC50 [2]?
Answer: Its IC50 is 4.94 µM.

Question: Which inhibition at 5 µg/mL [1] does the source give for CO/C(=C\c1ccc(Cl)cc1)C(=O)Nc1ccc(F)cc1 here?
Answer: Its inhibition at 5 µg/mL is > 50%.

Question: And the IC50 [2]?
Answer: Its IC50 is 14 µM.

Question: Which inhibition at 5 µg/mL [1] does the source give for CO/C(=C\c1ccc(OC)cc1)C(=O)Nc1ccc(OC)cc1 here?
Answer: The inhibition at 5 µg/mL was < 50%.

Question: Which inhibition at 5 µg/mL [1] does the source give for CO/C(=C\c1ccc(Br)cc1)C(=O)Nc1ccc(Cl)cc1 here?
Answer: Its inhibition at 5 µg/mL is < 50%.

Question: With CO/C(=C\c1ccc(F)cc1)C(=O)Nc1ccc(Cl)cc1 as the compound, how does the inhibition at 5 µg/mL [1] read?
Answer: Its inhibition at 5 µg/mL is > 50%.

Question: And the IC50 [2]?
Answer: Its IC50 is 9.48 µM.

Question: With CO/C(=C\c1ccc(Cl)cc1)C(=O)Nc1ccc(Cl)cc1 as the compound, how does the inhibition at 5 µg/mL [1] read?
Answer: The inhibition at 5 µg/mL was < 50%.

Question: With CO/C(=C\c1ccc(Cl)cc1)C(=O)Nc1ccc(C(C)C)cc1 as the compound, how does the inhibition at 5 µg/mL [1] read?
Answer: The inhibition at 5 µg/mL was < 50%.

Question: With CO/C(=C\c1ccc(Br)cc1)C(=O)Nc1ccccc1 as the compound, how does the inhibition at 5 µg/mL [1] read?
Answer: The inhibition at 5 µg/mL was < 50%.

Question: For CO/C(=C\c1ccccc1)C(=O)Nc1ccccc1, which inhibition at 5 µg/mL [1] is on record?
Answer: The inhibition at 5 µg/mL was > 50%.

Question: What about the IC50 [2] of the same compound?
Answer: Its IC50 is 15.2 µM.

Question: For CO/C(=C\c1ccc(Cl)cc1)C(=O)Nc1ccc(OC)cc1, which inhibition at 5 µg/mL [1] is on record?
Answer: The inhibition at 5 µg/mL was < 50%.

Question: Which inhibition at 5 µg/mL [1] does the source give for CO/C(=C\c1ccc(Br)cc1)C(=O)Nc1ccc(Br)cc1 here?
Answer: The inhibition at 5 µg/mL was < 50%.
